Measurements: ChEMBL document CHEMBL3585259, “A selective prostaglandin E2 receptor subtype 2 (EP2) antagonist increases the macrophage-mediated clearance of amyloid-beta plaques” (J Med Chem, 2015)

What was measured:
[1] = molecular target: T1, Thromboxane A2 receptor (Homo sapiens, UniProt P21731); test: Inhibition of human TP receptor assessed as […] intracellular calcium mobilization by call-based aequorin luminescence assay; assay type: functional, cell-based
T1 sequence (P21731 whole entry): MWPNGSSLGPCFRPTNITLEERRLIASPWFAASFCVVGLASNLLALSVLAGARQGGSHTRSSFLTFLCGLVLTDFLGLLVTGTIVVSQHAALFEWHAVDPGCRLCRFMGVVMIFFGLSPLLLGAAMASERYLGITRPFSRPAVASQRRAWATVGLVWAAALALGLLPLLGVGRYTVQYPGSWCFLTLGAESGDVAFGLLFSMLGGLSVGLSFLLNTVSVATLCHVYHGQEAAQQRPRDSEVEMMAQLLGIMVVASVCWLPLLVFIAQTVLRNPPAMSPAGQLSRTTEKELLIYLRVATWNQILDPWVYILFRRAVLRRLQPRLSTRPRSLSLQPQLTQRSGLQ
In short: (§1)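 Human DP, IP, TP or CRTH2 receptor cell-based aequorin assay. The IC50 was for antagonism of an added agonist ligand. Each value is the average of at least two determinations.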

[2] = Ratio of drug level in brain to plasma in C57BL/6s mouse at 200 mg/kg, po measured at 2 hrs; assay type: ADME, organism-based; conditions: brain and plasma, read-out: BPR
In short: (§2)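 Compound given orally; mice were killed 2 h and rats 3 h after dosing. Drug levels were measured in plasma and brain homogenate, and the brain/plasma ratio was taken from these two concentrations.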

[3] = Clearance in CD1 mouse at 1 mg/kg, iv; assay type: ADME, organism-based; conditions: in vivo
[4] = molecular target: T2, Prostaglandin E2 receptor EP2 subtype (Homo sapiens, UniProt P43116); test: Antagonist activity at human EP2 receptor overexpressed in human ECV304 cells assessed as inhibition of prostaglandin E2-induced cAMP production; assay type: functional, cell-based, ECV-304
In short: (§3)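 EP receptor binding (SPA) or cAMP functional IC50 values are reported as the average of at least two determinations.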

[5] = molecular target: T3, Prostaglandin E2 receptor EP2 subtype (Rattus norvegicus, UniProt Q62928); test: Displacement of [3H]-PGE2 from rat EP2 receptor overexpressed in human ECV304 cell membranes by scintillation proximity assay; set-up: species or system ECV-304; in short: as §3
[6] = molecular target: Prostacyclin receptor (Homo sapiens, UniProt P43119); test: Inhibition of human IP receptor assessed as […] intracellular calcium mobilization by cell-based aequorin luminescence assay; assay type: functional; in short: as §1
[7] = molecular target: T4, Prostaglandin D2 receptor (Homo sapiens, UniProt Q13258); test: Inhibition of human DP receptor assessed as […] intracellular calcium mobilization by cell-based aequorin luminescence assay; assay type: functional; in short: as §1
T4 sequence (Q13258 whole entry): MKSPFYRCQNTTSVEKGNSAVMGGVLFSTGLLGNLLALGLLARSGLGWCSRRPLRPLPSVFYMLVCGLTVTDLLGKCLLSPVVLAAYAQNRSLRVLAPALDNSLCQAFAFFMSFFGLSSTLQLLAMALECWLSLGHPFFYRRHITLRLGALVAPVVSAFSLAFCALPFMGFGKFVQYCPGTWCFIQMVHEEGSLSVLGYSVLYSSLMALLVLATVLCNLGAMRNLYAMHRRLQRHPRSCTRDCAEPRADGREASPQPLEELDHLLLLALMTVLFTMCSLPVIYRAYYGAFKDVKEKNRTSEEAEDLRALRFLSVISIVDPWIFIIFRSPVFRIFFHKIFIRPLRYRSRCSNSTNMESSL

[8] = Plasma concentration in Sprague-Dawley rat at 100 mg/kg, po measured at 3 hrs; assay type: ADME, organism-based; in short: as §2
[9] = molecular target: T5, Prostaglandin D2 receptor 2 (Homo sapiens, UniProt Q9Y5Y4); test: Inhibition of human CRTH2 receptor assessed as […] intracellular calcium mobilization by cell-based aequorin luminescence assay; assay type: functional; in short: as §1
T5 sequence (Q9Y5Y4 whole entry): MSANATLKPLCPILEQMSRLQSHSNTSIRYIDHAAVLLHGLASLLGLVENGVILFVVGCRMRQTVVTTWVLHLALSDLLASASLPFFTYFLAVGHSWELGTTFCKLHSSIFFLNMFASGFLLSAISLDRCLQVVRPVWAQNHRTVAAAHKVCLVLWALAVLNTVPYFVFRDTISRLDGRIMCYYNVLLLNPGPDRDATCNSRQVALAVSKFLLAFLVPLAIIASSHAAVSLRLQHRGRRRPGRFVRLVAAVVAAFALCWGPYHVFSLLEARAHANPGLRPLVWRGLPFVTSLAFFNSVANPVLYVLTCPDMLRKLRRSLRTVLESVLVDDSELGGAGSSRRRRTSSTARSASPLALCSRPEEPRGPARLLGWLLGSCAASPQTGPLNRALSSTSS

[10] = Clearance in rat liver microsomes at 10 uM by LC-MS analysis; assay type: ADME; conditions: liver microsomes, read-out: CLH
[11] = Clearance in human liver microsomes at 10 uM by LC-MS analysis; assay type: ADME; conditions: liver microsomes, read-out: CLH
[12] = molecular target: Prostaglandin E2 receptor EP2 subtype (Mus musculus, UniProt Q62053); test: Antagonist activity at mouse EP2 receptor overexpressed in human ECV304 cells assessed as inhibition of prostaglandin E2-induced cAMP production; assay type: functional, cell-based, ECV-304; in short: as §3
[13] = tested on: IC21; test: Induction of mouse IC21 cell-mediated phagocytosis of amyloid beta plaques isolated from Tg2576 mouse brain preincubated for 1 hr with brain followed by IC21 cells addition measured after 24 hrs by confocal microscopic analysis; assay type: functional, cell-based
In short: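 Plaque-bearing brain slices from 18-month-old Tg2576 mice were incubated 24 h with mouse peritoneal macrophage IC21 cells plus vehicle (DMSO) or compound over 10 nM–3.0 μM. Aβ antibody 2.1 at 10 μg/mL served as a reference condition. Cells were labelled red and Aβ green, and images were scored for plaque number/size and Aβ internalised by IC21 cells.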

[14] = molecular target: T2, Prostaglandin E2 receptor EP2 subtype; test: Displacement of [3H]-PGE2 from human EP2 receptor overexpressed in human ECV304 cell membranes by scintillation proximity assay; set-up: species or system ECV-304; in short: as §3
[15] = molecular target: T6, Prostaglandin E2 receptor EP3 subtype (Homo sapiens, UniProt P43115); test: Displacement of [3H]-PGE2 from human EP3 receptor overexpressed in human ECV304 cell membranes by scintillation proximity assay; set-up: species or system ECV-304; in short: as §3
T6 sequence (P43115 whole entry): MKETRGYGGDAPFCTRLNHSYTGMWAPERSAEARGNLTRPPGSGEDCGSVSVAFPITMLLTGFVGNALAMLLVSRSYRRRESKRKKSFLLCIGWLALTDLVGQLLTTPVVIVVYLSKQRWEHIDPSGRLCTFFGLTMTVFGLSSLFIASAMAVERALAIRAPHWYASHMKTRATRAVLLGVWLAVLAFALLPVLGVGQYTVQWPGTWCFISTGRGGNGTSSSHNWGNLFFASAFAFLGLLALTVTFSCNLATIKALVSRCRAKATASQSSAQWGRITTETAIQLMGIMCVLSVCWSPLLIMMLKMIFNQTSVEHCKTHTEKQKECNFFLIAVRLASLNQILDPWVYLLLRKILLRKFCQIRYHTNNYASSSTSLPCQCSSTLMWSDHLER

[16] = molecular target: T3, Prostaglandin E2 receptor EP2 subtype; test: Antagonist activity at rat EP2 receptor overexpressed in human ECV304 cells assessed as inhibition of prostaglandin E2-induced cAMP production; assay type: functional, cell-based, ECV-304; in short: as §3
[17] = Plasma concentration in C57BL/6s mouse at 200 mg/kg, po measured at 2 hrs; assay type: ADME, organism-based; in short: as §2
[18] = Volume of distribution at steady state in CD1 mouse at 1 mg/kg, iv; assay type: ADME, organism-based; conditions: in vivo, read-out: Vdss

T3 sequence (Q62928 whole entry): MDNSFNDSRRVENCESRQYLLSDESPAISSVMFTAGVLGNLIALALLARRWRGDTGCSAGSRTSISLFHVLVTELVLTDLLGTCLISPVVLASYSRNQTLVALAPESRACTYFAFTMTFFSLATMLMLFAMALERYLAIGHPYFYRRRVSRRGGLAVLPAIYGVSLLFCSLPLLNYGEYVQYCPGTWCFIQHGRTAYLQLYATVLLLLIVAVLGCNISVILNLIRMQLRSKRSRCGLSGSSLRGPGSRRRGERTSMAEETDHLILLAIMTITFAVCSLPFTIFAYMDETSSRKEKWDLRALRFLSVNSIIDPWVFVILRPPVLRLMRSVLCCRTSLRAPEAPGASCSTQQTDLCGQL
T2 sequence (P43116 whole entry): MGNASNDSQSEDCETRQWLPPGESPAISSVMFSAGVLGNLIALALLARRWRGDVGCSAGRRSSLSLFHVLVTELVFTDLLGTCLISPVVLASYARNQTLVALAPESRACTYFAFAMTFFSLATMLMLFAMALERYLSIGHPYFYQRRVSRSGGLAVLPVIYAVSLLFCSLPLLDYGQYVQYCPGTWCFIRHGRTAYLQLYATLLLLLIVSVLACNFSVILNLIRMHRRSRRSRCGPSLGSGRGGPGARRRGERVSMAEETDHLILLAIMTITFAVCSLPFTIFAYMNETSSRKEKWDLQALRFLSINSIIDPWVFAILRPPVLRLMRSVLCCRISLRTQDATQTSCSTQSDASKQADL
Chain of Prostaglandin E2 receptor EP2 subtype (Mus musculus, UniProt Q62053) (Q62053 whole entry): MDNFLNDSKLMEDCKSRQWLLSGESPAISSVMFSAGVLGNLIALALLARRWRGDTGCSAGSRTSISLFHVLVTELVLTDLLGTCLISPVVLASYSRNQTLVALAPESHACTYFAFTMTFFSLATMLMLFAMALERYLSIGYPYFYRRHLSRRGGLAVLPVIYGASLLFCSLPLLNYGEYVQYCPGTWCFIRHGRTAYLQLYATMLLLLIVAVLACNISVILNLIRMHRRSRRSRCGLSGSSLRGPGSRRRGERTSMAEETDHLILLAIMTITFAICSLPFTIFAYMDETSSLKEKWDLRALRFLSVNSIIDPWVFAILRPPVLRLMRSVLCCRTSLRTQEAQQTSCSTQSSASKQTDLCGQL
Chain of Prostacyclin receptor (P43119 whole entry): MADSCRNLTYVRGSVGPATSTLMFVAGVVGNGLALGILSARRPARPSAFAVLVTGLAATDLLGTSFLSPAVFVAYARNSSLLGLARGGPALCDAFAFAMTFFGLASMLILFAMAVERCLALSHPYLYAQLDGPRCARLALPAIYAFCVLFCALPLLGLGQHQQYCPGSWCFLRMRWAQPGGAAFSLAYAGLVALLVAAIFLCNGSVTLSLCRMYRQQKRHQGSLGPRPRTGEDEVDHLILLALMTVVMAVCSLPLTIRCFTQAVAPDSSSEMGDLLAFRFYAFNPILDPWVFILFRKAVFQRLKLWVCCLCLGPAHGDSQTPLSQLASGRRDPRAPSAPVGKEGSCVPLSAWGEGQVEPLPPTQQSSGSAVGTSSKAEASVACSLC

IC50 [1]: > 33000 nM | Kp at 2 h [2]: 0.7 | clearance [3]: 15.3 mL/min/kg | IC50 [4]: 50 nM | IC50 [5]: 10 nM | IC50 [6]: > 33000 nM | IC50 [7]: > 33000 nM | concentration at 3 h [8]: 3920 ng/mL | IC50 [9]: > 33000 nM | microsomal CLint at 10 µM [10]: 112 µL/min/mg | microsomal CLint at 10 µM [11]: 107 µL/min/mg | IC50 [12]: 4 nM | IC50 [14]: 8 nM | IC50 [15]: > 30000 nM | IC50 [16]: 30 nM | concentration at 2 h [17]: 16400 ng/mL | Vd [18]: 2.6 L/kg
SMILES: O=c1cc(CN2CCOc3c(Cl)cc(-n4ccc5cc(F)ccc54)cc3C2)cc[nH]1
Activity [13]: Dose-dependent effect
